This note sets out measurements from ChEMBL document CHEMBL4390663, “Cationic biaryl 1,2,3-triazolyl peptidomimetic amphiphiles: synthesis, antibacterial evaluation and preliminary mechanism of action studies” (Eur J Med Chem, 2019).

For one series, the system named is Enterococcus faecalis. In words: Antibacterial activity against Enterococcus faecalis ATCC 29212 incubated for 24 hrs by CLSI method. Format: functional. Conditions: ATCC 29212, 24 h.
Series [1] has as its system Clostridioides difficile. In words: Antibacterial activity against Clostridium difficile NSW132 RT027 incubated for 48 hrs by CLSI method. Format: functional. The following applies: NSW132 RT027, 48 h. Put shortly:
(§1)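 Broth microdilution per CLSI anaerobe method in pre-reduced (2-4 h) Brucella broth with haemin and vitamin K, 35 °C anaerobically for 48 h. Compounds from 5 mg/mL DMSO stocks, twofold dilutions in water mixed with double-strength broth; final 0.25–128 μg/mL. […] Triplicate; modal MIC read visually as lowest concentration inhibiting growth.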

Series [2] relates to Staphylococcus aureus. Kind of series: Antimicrobial activity against Staphylococcus aureus ATCC 29213 incubated for 24 hrs by CLSI method. Conditions: ATCC 29213, 24 h. The class given is functional. The method in brief:
(§2)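 Broth microdilution per CLSI aerobic guidance in Mueller Hinton broth, ambient air, 35 °C for 24 h. DMSO stocks were diluted in water, then serially diluted with double-strength broth inoculum added, for final 0.25–128 μg/mL. […] MIC was read visually as the lowest concentration inhibiting growth; the modal value of triplicates was recorded.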

Another series relates to Escherichia coli. In words: Antibacterial activity against Escherichia coli ATCC 25922 incubated for 18 hrs by CLSI method. Conditions: ATCC 25922, 18 h. Format: functional. Put shortly:
(§3)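 Screen run by CO-ADD: mid-log cultures in cation-adjusted MHB, 5 × 10^5 CFU/mL, compounds at up to 32 μg/mL in 1:2 serial dilutions (8 steps), final DMSO ≤0.5%, duplicate. 37 °C for 18 h without shaking; OD600 read against media-only and untreated-bacteria references. MIC = lowest concentration giving ≥80% inhibition; colistin standard.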

Series [3] can be described thus: Cytotoxicity against human HEK293 cells assessed as reduction in cell growth incubated for 20 hrs by resazurin dye-based fluorometric assay. The method in brief: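 HEK293 cells, 5000 per well in DMEM + 10% FBS, exposed to compounds (top 32 μg/mL, 1:2 serial dilution ×8, ≤0.5% DMSO, duplicate) for 20 h at 37 °C, 5% CO2. Resazurin added (2.3 μg/mL final), 3 h further; fluorescence ex 560/em 590 nm. CC50 from sigmoidal dose-response fit against log concentration; tamoxifen standard.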
On the technique in general: Resazurin is reduced to fluorescent resorufin, in cell work by metabolically active cells.

The test system of another series is Acinetobacter baumannii. Kind of series: Antimicrobial activity against Acinetobacter baumannii ATCC 19606 incubated for 18 hrs by CLSI method. Format: functional. Conditions: ATCC 19606 = CIP 70.34 = JCM 6841, 18 h. The method in brief:
as §3

Series [4] in a line: Haemolytic activity in sheep erythrocytes at 5 ug/ml incubated for 2 hrs under shaking condition relative to control. Format: ADME, cell-based, Ovis aries, Erythrocyte. The following applies: read-out: Activity. Put shortly: (§4)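 Compounds in PBS mixed with washed sheep erythrocytes (2% final) at 5 or 50 μg/mL, rocked 2 h at 37 °C, centrifuged; supernatant absorbance at 540 nm. PBS-only value subtracted, then expressed relative to water lysis (100%). Triplicate, means reported.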

In another series the test system is Pseudomonas aeruginosa. In words: Antimicrobial activity against Pseudomonas aeruginosa ATCC 27853 incubated for 18 hrs by CLSI method. Format: functional. Conditions: ATCC 27853, 18 h. The method in brief: as §3
Series [5] concerns Staphylococcus aureus. In words: Antimicrobial activity against Staphylococcus aureus ATCC 43300 incubated for 18 hrs by CLSI method. The following applies: ATCC 43300, 18 h. The class given is functional.
Series [6] has as its system Staphylococcus aureus. Kind of series: Antibacterial activity against methicillin-resistant Staphylococcus aureus NCTC 10442 incubated for 24 hrs by CLSI method. The class given is functional. The following applies: NCTC 10442, 24 h. Put shortly: as §2
A further series has as its system Klebsiella pneumoniae. In words: Antibacterial activity against Klebsiella pneumoniae 700603 incubated for 18 hrs by CLSI method. Format: functional. The following applies: Klebsiella pneumoniae, 700603, 18 h. Put shortly:
as §3

Series [7] in a line: Haemolytic activity in sheep erythrocytes at 50 ug/ml incubated for 2 hrs under shaking condition relative to control. The following applies: read-out: Activity. The class given is ADME, cell-based, Ovis aries, Erythrocyte. Put shortly: as §4
For series [8], the system named is Clostridioides difficile. In words: Antibacterial activity against Clostridium difficile ATCC 700057 incubated for 48 hrs by CLSI method. Format: functional. The following applies: ATCC 700057, 48 h. Put shortly:
as §1

The next series deals with Streptococcus pneumoniae. In words: Antibacterial activity against Streptococcus pneumoniae ATCC 49619 incubated for 24 hrs by CLSI method. The class given is functional. Conditions: ATCC 49619, 24 h. Put shortly: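 CLSI broth microdilution in MHB with 2.5% lysed horse blood, 5% CO2, 35 °C, 24 h. Compounds from 5 mg/mL DMSO stocks diluted in water plus double-strength broth; final 0.25–128 μg/mL. […] Triplicate; modal MIC read visually as lowest growth-inhibiting concentration.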

As to `CC(C)CCOc1ccc2ccccc2c1-c1c(OCc2cn(C[C@@H](CCCCN)NC(=O)[C@@H](CCCNC(=N)N)n3cc(CC4CCCCC4)nn3)nn2)ccc2ccccc12.Cl.Cl`, the MIC turned out to be 4 mg/L in the series on Enterococcus faecalis; 16 mg/L against Clostridioides difficile [1]; 4 mg/L against Staphylococcus aureus [2]; 32 mg/L with Escherichia coli; 16 mg/L in the series with Acinetobacter baumannii; 32 mg/L against Pseudomonas aeruginosa. Further, the MIC is 2 mg/L in the series on Staphylococcus aureus [5]; 4 mg/L against Staphylococcus aureus [6]; greater than 32 mg/L against Klebsiella pneumoniae; 8 mg/L in the series on Clostridioides difficile [8]; 4 mg/L against Streptococcus pneumoniae. The cytotoxic concentration (CC50) at 20 h in [3] was greater than 32 mg/L. The hemolysis at 2 h, 5 ug/ml in series [4] came out at 1.6%. Moreover, the hemolysis at 2 h, 50 ug/ml in series [7] turned out to be 88.8%.
For the molecule `CC(C)CCOc1ccccc1-c1ccccc1OCc1cn(C[C@@H](CCCNC(=N)N)NC(=O)OCc2ccccc2)nn1.Cl`, the minimal inhibitory concentration (MIC) with Enterococcus faecalis is 8 mg/L; against Clostridioides difficile [1] it was 32 mg/L; in the series on Staphylococcus aureus [2], 4 mg/L; in the series with Escherichia coli it was greater than 32 mg/L; in the series with Acinetobacter baumannii it was greater than 32 mg/L; against Pseudomonas aeruginosa, greater than 32 mg/L. Moreover, the minimum inhibitory concentration (MIC) is 8 mg/L in the series on Staphylococcus aureus [5]; 4 mg/L in the series on Staphylococcus aureus [6]; greater than 32 mg/L with Klebsiella pneumoniae; 32 mg/L against Clostridioides difficile [8]; 16 mg/L against Streptococcus pneumoniae. Further, the cytotoxic concentration (CC50) at 20 h in [3] was greater than 32 mg/L. Also, the hemolysis at 2 h, 5 ug/ml in [4] was found to be 0.7%. Besides, the hemolysis at 2 h, 50 ug/ml in [7] came to 89.1%.
For `CC(C)CCOc1ccccc1-c1ccccc1OCc1cn(C[C@@H](CCCCN)NC(=O)[C@@H](CCCNC(=N)N)NC(=O)Cc2ccccc2)nn1.Cl.Cl`, the minimal inhibitory concentration (MIC) against Enterococcus faecalis was 8 mg/L; in the series with Clostridioides difficile [1], 16 mg/L; against Staphylococcus aureus [2], 8 mg/L; against Escherichia coli it was 16 mg/L; with Acinetobacter baumannii it was 32 mg/L; in the series with Pseudomonas aeruginosa, 32 mg/L. The MIC in the series with Staphylococcus aureus [5] was found to be 4 mg/L; against Staphylococcus aureus [6], 8 mg/L; against Klebsiella pneumoniae it was 32 mg/L; in the series with Clostridioides difficile [8] it was 16 mg/L; in the series on Streptococcus pneumoniae it was 8 mg/L. Moreover, the CC50 at 20 h in series [3] turned out to be 32 mg/L. In series [4], the hemolysis at 2 h, 5 ug/ml was determined as 0.6%. The hemolysis at 2 h, 50 ug/ml in series [7] was found to be 17.5%.
In the case of `CC(C)CCOc1ccccc1-c1ccccc1OCc1cn(C[C@@H](CCCNC(=N)N)NC(=O)[C@@H](CCCCN)n2cc(CCc3ccccc3)nn2)nn1.Cl.Cl`, the MIC in the series on Enterococcus faecalis came to 8 mg/L; against Clostridioides difficile [1], 16 mg/L; in the series on Staphylococcus aureus [2], 4 mg/L; against Escherichia coli, 4 mg/L; against Acinetobacter baumannii, 16 mg/L; in the series with Pseudomonas aeruginosa it was 8 mg/L. The MIC was 2 mg/L in the series on Staphylococcus aureus [5]; 4 mg/L in the series on Staphylococcus aureus [6]; 16 mg/L in the series with Klebsiella pneumoniae; 16 mg/L with Clostridioides difficile [8]; 4 mg/L in the series on Streptococcus pneumoniae. Moreover, the CC50 at 20 h in series [3] was 17.4 mg/L. In addition, the hemolysis at 2 h, 5 ug/ml in series [4] was 1.7%. Besides, the hemolysis at 2 h, 50 ug/ml in [7] came out at 28.8%.
Turning to `CC(C)CCOc1ccccc1-c1ccccc1OCc1cn(C[C@@H](CCCCN)NC(=O)[C@@H](CCCNC(=N)N)n2cc(C3CCCCC3)nn2)nn1.Cl.Cl`, the MIC in the series with Enterococcus faecalis came out at 8 mg/L; in the series with Clostridioides difficile [1] it was 8 mg/L; in the series with Staphylococcus aureus [2] it was 8 mg/L; in the series on Escherichia coli, 8 mg/L; against Acinetobacter baumannii it was 16 mg/L; in the series with Pseudomonas aeruginosa, 8 mg/L. Also, the MIC with Staphylococcus aureus [5] amounted to 4 mg/L; with Staphylococcus aureus [6], 4 mg/L; against Klebsiella pneumoniae, 16 mg/L; in the series on Clostridioides difficile [8], 4 mg/L; against Streptococcus pneumoniae, 4 mg/L. The cytotoxic concentration (CC50) at 20 h in series [3] was 14.2 mg/L. For the same molecule, the hemolysis at 2 h, 5 ug/ml in series [4] was 1.9%. The hemolysis at 2 h, 50 ug/ml in series [7] was 22.9%.

A word on the MIC: it is the least concentration at which growth counts as inhibited. Lower therefore signals a more susceptible organism. The CC50 is the concentration giving 50% cytotoxicity.
